Reference: ChEMBL document CHEMBL1124934, “Synthesis and structure-activity relationships of dynorphin A-(1-8) amide analogues” (J Med Chem, 1990)
Square brackets hold non-standard residues; d marks the D form. Peptide text beside a SMILES is read from it. Phe(4-NO2) = N[C@@H](Cc1ccc([N+](=O)[O-])cc1)C(=O)O; NMeY = CN[C@@H](Cc1ccc(O)cc1)C(=O)O; NMeF = CN[C@@H](Cc1ccccc1)C(=O)O; Sar = CNCC(=O)O

Experiments:
[1] = biological target: Delta-type opioid receptor (Mus musculus, UniProt P32300); assay: Evaluated for inhibitory activity against Opioid receptor delta 1 of mouse vas deferens (MVD).; type: tissue-based
Sequence of Delta-type opioid receptor (P32300 whole entry): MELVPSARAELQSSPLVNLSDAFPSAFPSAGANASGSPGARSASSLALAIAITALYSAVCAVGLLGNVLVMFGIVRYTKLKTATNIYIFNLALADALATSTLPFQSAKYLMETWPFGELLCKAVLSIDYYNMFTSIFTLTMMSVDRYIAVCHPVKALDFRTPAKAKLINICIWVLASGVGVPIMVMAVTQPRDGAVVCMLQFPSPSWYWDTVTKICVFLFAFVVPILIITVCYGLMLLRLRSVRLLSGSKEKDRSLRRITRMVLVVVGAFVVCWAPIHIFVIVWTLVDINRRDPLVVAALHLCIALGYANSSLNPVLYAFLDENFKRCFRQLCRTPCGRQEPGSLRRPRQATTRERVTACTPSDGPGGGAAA

Mu-type opioid receptor [2] = biological target: T1, Mu-type opioid receptor (Cavia porcellus, UniProt P97266); assay: Evaluated for inhibitory activity against Opioid receptor mu 1 of guinea pig ileum (GPI); type: tissue-based
T1 sequence (P97266 whole entry): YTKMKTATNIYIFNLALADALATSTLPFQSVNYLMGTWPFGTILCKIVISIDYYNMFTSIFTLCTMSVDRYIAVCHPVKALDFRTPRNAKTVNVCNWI

Mus musculus [3] = assay: Evaluated for analgesic effect using mouse tail-pinch test after intravenous administration; type: functional
Summary of the method: (§1)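 Mice, intravenous dosing, tail-pinch analgesia test. Four doses per compound, each dose tested on at least eight animals, giving ED50 in mg/kg.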

Mu-type opioid receptor [4] = biological target: T1, Mu-type opioid receptor; assay: Binding affinities against Opioid receptor mu 1 of guinea pig brain membrane using [3H]DAGO as the radioligand using competition binding assays.
Summary of the method: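 μ-site competition binding on crude P2 membranes from male Hartley guinea pig brain (1 g original wet weight/20 mL, 50 mM Tris-HCl pH 7.6) with 5 nM [3H]DAGO and varied competitor, 60 min at 25 °C. GF/B filtration (1% polyethylenimine presoaked), six ice-cold buffer rinses, scintillation counting. Nonspecific binding with 10 μM levallorphan. Mean of five or six determinations ± SEM.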

Mus musculus [5] = assay: Evaluated for analgesic effect using mouse tail-pinch test after intravenous administration; 0.35-1.71; type: functional; summary of the method: as §1
Mus musculus [6] = assay: Evaluated for analgesic effect using mouse tail-pinch test after intravenous administration; 2.21-9.32; type: functional; summary of the method: as §1
Mus musculus [7] = assay: Evaluated for analgesic effect using mouse tail-pinch test after intravenous administration; 0.11-0.52; type: functional; summary of the method: as §1
Mus musculus [8] = assay: Evaluated for analgesic effect using mouse tail-pinch test after intravenous administration; 9.61-14.34; type: functional; summary of the method: as §1
Mus musculus [9] = assay: Evaluated for analgesic effect using mouse tail-pinch test after intravenous administration; 0.64-2.34; type: functional; summary of the method: as §1

CCCCCCNC(=O)[C@@H](CC(C)C)NC(=O)[C@H](CCCNC(=N)N)NC(=O)[C@H](CCCNC(=N)N)NC(=O)[C@H](CC(C)C)NC(=O)[C@H](Cc1ccccc1)NC(=O)CNC(=O)CNC(=O)[C@H](Cc1ccc(O)cc1)NC
IC50 [1]: 22.3 nM | IC50 (Mu-type opioid receptor [2]): 6.6 nM

CCCCCCNC(=O)[C@H](CC(C)C)NC(=O)[C@H](CCCN=C(N)N)NC(=O)[C@H](CCCN=C(N)N)NC(=O)[C@H](CC(C)C)NC(=O)[C@@H](Cc1ccccc1)NC(=O)CNC(=O)CNC(=O)[C@H](Cc1ccc(O)cc1)NC
ED50 (Mus musculus [3]): > 7 mg/kg

CCNC(=O)[C@@H](CC(C)C)NC(=O)[C@H](CCCN=C(N)N)N(C)C(=O)[C@H](CCCN=C(N)N)NC(=O)[C@H](CC(C)C)NC(=O)[C@H](Cc1ccc([N+](=O)[O-])cc1)NC(=O)CNC(=O)CNC(=O)[C@H](Cc1ccc(O)cc1)NC [listing 1 of 2 here]
IC50 [1]: 3.7 nM | Ki (Mu-type opioid receptor [4]): 1.74 nM | IC50 (Mu-type opioid receptor [2]): 0.5 nM

CCNC(=O)[C@@H](CC(C)C)NC(=O)[C@H](CCCN=C(N)N)N(C)C(=O)[C@H](CCCN=C(N)N)NC(=O)[C@H](CC(C)C)NC(=O)[C@H](Cc1ccc([N+](=O)[O-])cc1)NC(=O)CNC(=O)CNC(=O)[C@H](Cc1ccc(O)cc1)NC [listing 2 of 2 here]
ED50 (Mus musculus [5]): 0.77 mg/kg

CN[C@@H](Cc1ccc(O)cc1)C(=O)NCC(=O)NCC(=O)N[C@@H](Cc1ccccc1)C(=O)N[C@@H](CC(C)C)C(=O)N(C)[C@@H](CCCN=C(N)N)C(=O)N[C@@H](CCCN=C(N)N)C(=O)N[C@H](CC(C)C)C(N)=O [listing 1 of 2 here]
IC50 [1]: 114 nM | IC50 (Mu-type opioid receptor [2]): 20.6 nM

CN[C@@H](Cc1ccc(O)cc1)C(=O)NCC(=O)NCC(=O)N[C@@H](Cc1ccccc1)C(=O)N[C@@H](CC(C)C)C(=O)N(C)[C@@H](CCCN=C(N)N)C(=O)N[C@@H](CCCN=C(N)N)C(=O)N[C@H](CC(C)C)C(N)=O [listing 2 of 2 here]
ED50 (Mus musculus [6]): 4.54 mg/kg

CC[C@H](C)[C@H](NC(=O)[C@H](CCCNC(=N)N)NC(=O)[C@H](CCCNC(=N)N)NC(=O)[C@H](CC(C)C)NC(=O)[C@H](Cc1ccccc1)NC(=O)CNC(=O)CNC(=O)[C@@H](N)Cc1ccc(O)cc1)C(N)=O
IC50 [1]: 3 nM | Ki (Mu-type opioid receptor [4]): 7.16 nM | IC50 (Mu-type opioid receptor [2]): 0.2 nM

CCNC(=O)[C@@H](CC(C)C)NC(=O)[C@H](CCCN=C(N)N)N(C)C(=O)[C@H](CCCN=C(N)N)NC(=O)[C@@H]1CSSC[C@@H](NC(=O)[C@@H](N)Cc2ccc(O)cc2)C(=O)NCC(=O)N[C@@H](Cc2ccccc2)C(=O)N1 [listing 1 of 2 here]
IC50 [1]: 0.13 nM | Ki (Mu-type opioid receptor [4]): 0.85 nM | IC50 (Mu-type opioid receptor [2]): 0.007 nM

CCNC(=O)[C@@H](CC(C)C)NC(=O)[C@H](CCCN=C(N)N)N(C)C(=O)[C@H](CCCN=C(N)N)NC(=O)[C@@H]1CSSC[C@@H](NC(=O)[C@@H](N)Cc2ccc(O)cc2)C(=O)NCC(=O)N[C@@H](Cc2ccccc2)C(=O)N1 [listing 2 of 2 here]
ED50 (Mus musculus [7]): 0.22 mg/kg

CC(C)C[C@H](NC(=O)[C@H](CCCN=C(N)N)NC(=O)[C@H](CCCN=C(N)N)NC(=O)[C@H](CC(C)C)NC(=O)[C@H](Cc1ccccc1)NC(=O)CNC(=O)[C@H](C)NC(=O)[C@@H](N)Cc1ccc(O)cc1)C(N)=O (H-YAGFLRRL-NH2)
IC50 [1]: 9.1 nM | IC50 (Mu-type opioid receptor [2]): 6.9 nM | ED50 (Mus musculus [8]): 11.7 mg/kg

CC(C)C[C@H](NC(=O)[C@H](CCCN=C(N)N)NC(=O)[C@H](CCCN=C(N)N)NC(=O)[C@H](CC(C)C)NC(=O)[C@H](Cc1ccccc1)NC(=O)CNC(=O)CN(C)C(=O)[C@@H](N)Cc1ccc(O)cc1)C(N)=O (H-Y[Sar]GFLRRL-NH2)
ED50 (Mus musculus [3]): > 10 mg/kg

CC(C)C[C@H](NC(=O)[C@H](CCCNC(=N)N)NC(=O)[C@H](CCCNC(=N)N)NC(=O)[C@H](CC(C)C)NC(=O)[C@H](Cc1ccccc1)NC(=O)CNC(=O)CN(C)C(=O)[C@@H](N)Cc1ccc(O)cc1)C(N)=O (H-Y[Sar]GFLRRL-NH2)
IC50 [1]: 1770 nM | IC50 (Mu-type opioid receptor [2]): 897 nM

CN[C@@H](Cc1ccc(O)cc1)C(=O)N[C@@H](C)C(=O)NCC(=O)N[C@@H](Cc1ccccc1)C(=O)N[C@@H](CC(C)C)C(=O)N[C@@H](CCCN=C(N)N)C(=O)N[C@@H](CCCN=C(N)N)C(=O)N[C@@H](CC(C)C)C(N)=O (H-[NMeY]AGFLRRL-NH2)
ED50 (Mus musculus [3]): > 5 mg/kg

CN[C@@H](Cc1ccc(O)cc1)C(=O)N[C@@H](C)C(=O)NCC(=O)N[C@@H](Cc1ccccc1)C(=O)N[C@@H](CC(C)C)C(=O)N[C@@H](CCCNC(=N)N)C(=O)N[C@@H](CCCNC(=N)N)C(=O)N[C@@H](CC(C)C)C(N)=O (H-[NMeY]AGFLRRL-NH2)
IC50 [1]: 25.7 nM | Ki (Mu-type opioid receptor [4]): 1.25 nM | IC50 (Mu-type opioid receptor [2]): 13.9 nM

CN[C@@H](Cc1ccc(O)cc1)C(=O)NCC(=O)NCC(=O)N(C)[C@@H](Cc1ccccc1)C(=O)N[C@@H](CC(C)C)C(=O)N[C@@H](CCCNC(=N)N)C(=O)N[C@@H](CCCNC(=N)N)C(=O)N[C@@H](CC(C)C)C(N)=O (H-[NMeY]GG[NMeF]LRRL-NH2)
IC50 [1]: 121 nM | IC50 (Mu-type opioid receptor [2]): 26.7 nM

CN[C@@H](Cc1ccc(O)cc1)C(=O)NCC(=O)NCC(=O)N[C@@H](Cc1ccc([N+](=O)[O-])cc1)C(=O)N[C@@H](CC(C)C)C(=O)N[C@@H](CCCN=C(N)N)C(=O)N[C@@H](CCCN=C(N)N)C(=O)N[C@@H](CC(C)C)C(N)=O (H-[NMeY]GG[Phe(4-NO2)]LRRL-NH2)
ED50 (Mus musculus [9]): 1.23 mg/kg | IC50 [1]: 3.8 nM | Ki (Mu-type opioid receptor [4]): 1.01 nM | IC50 (Mu-type opioid receptor [2]): 1.3 nM
